Series [1] can be described thus: Metabolic stability […] assessed as alpha-chymotrypsin-mediated compound degradation after 6 hrs by LC-MS analysis. The class given is ADME, cell-free. To be noted: read-out: Drug degradation. The method in brief: (§1)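 Digestion with α-chymotrypsin at an enzyme:substrate ratio of 1:50 (w/w) in 100 mM Tris-HCl/10 mM CaCl₂, pH 7.8, at 25°C. Aliquots taken at 5 min and 1, 2, 4, 6, 8 and 24 h, quenched with acetic acid, and analysed by LC-MS for intact conjugate and cleavage fragments.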

The subject of series [2] is Serum. Briefly: Metabolic stability […] assessed as alpha-chymotrypsin-mediated compound degradation after 24 hrs by LC-MS analysis. In kind it is ADME, cell-free. In short, it runs like this:
as §1

The nature of series [3]: Drug metabolism in rat liver lysosomal homogenate after 2 hrs by LC-MS analysis. To be noted: tissue homogenate. In kind it is ADME, tissue-based. In short, it runs like this: (§2)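 Conjugate at 0.1 µg/µL in 0.2 M NaOAc pH 5.0, mixed 1:1 (w/w) with rat liver lysosomal homogenate (protein 17.4 µg/µL by BCA). Incubated at 37°C; aliquots taken at 5 min and 1, 2, 4, 6, 8 and 24 h. Fragments identified by ESI ion-trap LC-MS on a C18 column with a formic acid/acetonitrile gradient, positive mode, m/z 100–2500.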

Series [4] relates to HT-29. The series can be described thus: Cellular uptake in human HT-29 cells after 6 hrs by flow cytometer. In kind it is ADME, cell-based. To be noted: ht-29, 6 h. In short, it runs like this: (§3)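 Cells plated at 1 x 10^5 per well, grown 24 h at 37°C, then exposed to conjugate in serum-free medium (0.16–100 µM) for 6 h at 37°C. Cells detached with trypsin/EDTA, resuspended in FCS-free medium and analysed by flow cytometry. Read-out is the percentage of daunorubicin-positive living cells. Duplicate samples at each concentration; each experiment repeated twice.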
A general note: In flow cytometry, cells or beads pass a laser one at a time.

In series [5] the test system is MCF7. Briefly: Cellular uptake in human MCF7 cells after 6 hrs by flow cytometer. In kind it is ADME, cell-based. To be noted: mcf7, 6 h. The method in brief:
as §3

Series [6] deals with HT-29. Briefly: Cellular uptake in human HT-29 cells at 20 uM after 6 hrs by flow cytometer. In kind it is ADME, cell-based. To be noted: ht-29, 6 h. The method in brief: (§4)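 Cells were seeded at 1 x 10^5 per well and grown 24 h. MCF-7 were kept in DMEM and HT-29 in RPMI-1640, each with 10% FCS, at 37°C and 5% CO2. Cells were exposed to bioconjugate in serum-free medium (0.16–100 µM) for 6 h at 37°C, then detached with trypsin/EDTA. Flow cytometry gave % daunorubicin-positive living cells; duplicates, two independent experiments, mean ± SD.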

Series [7] deals with HT-29. The series can be described thus: Cellular uptake in human HT-29 cells at 100 uM after 6 hrs by flow cytometer. The class given is ADME, cell-based. The following applies: ht-29, 6 h. The method in brief: as §4
Series [8] deals with MCF7. The series can be described thus: Cellular uptake in human MCF7 cells at 20 uM after 6 hrs by flow cytometer. The class given is ADME, cell-based. To be noted: mcf7, 6 h. In short, it runs like this:
as §4

Series [9] concerns MCF7. Briefly: Cellular uptake in human MCF7 cells at 100 uM after 6 hrs by flow cytometer. In kind it is ADME, cell-based. To be noted: mcf7, 6 h. The method in brief:
as §4

Series [10] deals with HT-29. The series can be described thus: Cytostatic activity against human HT-29 cells compound incubated for 6 hrs followed by compound wash out measured after 72 hrs by MTT assay. The class given is functional, cell-based. In short, it runs like this:
(§5)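 Cells plated at 5×10^3 per well and grown 24 h. Exposed 6 h to compound in serum-free RPMI-1640 (2.6×10^-4–10^2 µM, six parallels per concentration), washed twice, then cultured 72 h in serum-containing medium. MTT added at 367 µg/mL final for 3.5 h; crystals dissolved in DMSO; OD540 minus OD620 read. Cytostasis% = [1−(OD_treated/OD_control)]×100; IC50 taken from a sigmoidal fit. Three independent experiments, averaged.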

Series [11] deals with MCF7. The series can be described thus: Cytostatic activity against human MCF7 cells compound incubated for 6 hrs followed by compound wash out measured after 72 hrs by MTT assay. In kind it is functional, cell-based. In short, it runs like this: as §5
Series [12] is described as follows: Chemical stability of the compound in serum-free DMEM cell culture media after 6 hrs by RP-HPLC analysis. In kind it is physicochemical. In short, it runs like this: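 Conjugate dissolved in water (20% of final volume), then diluted with serum-free DMEM to a final 0.5 mg/mL. Incubated at 37°C for 6 h with hourly sampling. Monitored by analytical RP-HPLC on a C18 or CN column, gradient of 0.1% TFA water/MeCN, detection at 220 nm.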

Series [13] in a line: Metabolic stability in human serum assessed as alpha-chymotrypsin-mediated compound degradation after 4 hrs by LC-MS analysis. In kind it is ADME, cell-free. To be noted: Tris-HCl/CaCl2 buffer; in the assay text read “in Tris-HCl/CaCl2 buffer” for “in human serum”; read-out: Drug degradation. The method in brief:
as §1

Series [14] in a line: Drug metabolism in rat liver lysosomal homogenate after 24 hrs by LC-MS analysis. The following applies: tissue homogenate. In kind it is ADME, tissue-based. In short, it runs like this:
as §2

Series [15] is described as follows: Metabolic stability in presence of alpha-chymotrypsin assessed as compound remaining after 6 hrs by LC-MS analysis.

pIC50: −log10 of the molar value.

Results on one molecule are retold here after ChEMBL document CHEMBL2086240, “Enhanced cellular uptake and in vitro antitumor activity of short-chain fatty acid acylated daunorubicin-GnRH-III bioconjugates” (Eur J Med Chem, 2012).

`COc1cccc2c1C(=O)c1c(O)c3c(c(O)c1C2=O)C[C@@](O)(/C(C)=N/OCC(=O)NCCCC[C@H](NC(=O)[C@H](Cc1c[nH]c2ccccc12)NC(=O)[C@H](CC(=O)O)NC(=O)[C@H](Cc1cnc[nH]1)NC(=O)[C@H](CCCCNC(=O)C(C)C)NC(=O)[C@H](Cc1c[nH]c2ccccc12)NC(=O)[C@H](Cc1cnc[nH]1)NC(=O)[C@@H]1CCC(=O)N1)C(=O)N1CCC[C@H]1C(=O)NCC(N)=O)C[C@@H]3O[C@H]1C[C@H](N)[C@H](O)[C@H](C)O1`: in series [1], the metabolised at 6 h was found to be 90%. For the same molecule, the Stability entry in [2] is listed as “Unstable”; in [12], “Stable”. The Drug metabolism result in [3] and in [14] was “Active” in each case. The Drug uptake entry was “Dose-dependent effect” in series [4]; “Dose-dependent effect” in [5]; 96.9% in series [6]; 99.9% in series [7]; 93.3% in [8]; 99.7% in [9]. Also, the pIC50 – broadly, the IC50 on a negative log10 scale, so that one unit is a factor of ten – in series [10] was 5.70; in [11] it was 5.66. Also, the metabolised at 4 h in [13] stood at 60%. In addition, the share remaining (commonly the share of the starting amount still present when the sample was taken) at 6 h in [15] worked out at 10%.
